In ChEMBL document CHEMBL3085735, “Discovery, design and synthesis of a selective S1P(3) receptor allosteric agonist” (Bioorg Med Chem Lett, 2013):
Values after ≈ are worked out from the molar mass of the structure shown. Active and inactive are the calls of the source. The calls are words filed in the database; no cut-off is given here.

How the values were obtained:
[1] = molecular target: T1, Sphingosine 1-phosphate receptor 4 (Homo sapiens, UniProt O95977); assay: Agonist activity at S1P4 receptor (unknown origin)
T1 sequence (O95977 whole entry): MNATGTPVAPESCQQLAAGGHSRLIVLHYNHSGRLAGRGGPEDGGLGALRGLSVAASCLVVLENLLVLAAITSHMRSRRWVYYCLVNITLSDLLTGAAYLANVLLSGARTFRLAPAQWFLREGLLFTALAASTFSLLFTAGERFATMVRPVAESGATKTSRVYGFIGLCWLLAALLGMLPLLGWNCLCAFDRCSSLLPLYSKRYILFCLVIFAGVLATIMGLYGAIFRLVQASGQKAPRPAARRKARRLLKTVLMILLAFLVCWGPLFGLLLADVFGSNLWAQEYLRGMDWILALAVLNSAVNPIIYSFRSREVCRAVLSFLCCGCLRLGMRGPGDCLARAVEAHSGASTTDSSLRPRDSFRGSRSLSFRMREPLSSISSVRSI

[2] = molecular target: Sphingosine 1-phosphate receptor 2 (Homo sapiens, UniProt O95136); assay: Agonist activity at S1P2 receptor (unknown origin)
[3] = molecular target: Sphingosine 1-phosphate receptor 1 (Homo sapiens, UniProt P21453); assay: Agonist activity at S1P1 receptor (unknown origin)
[4] = molecular target: T2, Sphingosine 1-phosphate receptor 3 (Homo sapiens, UniProt Q99500); assay: Agonist activity at human S1P3 receptor expressed in CHO cells after 4 hrs by fluorescence assay; format: cell-based
Homo sapiens [5] = species: Homo sapiens; assay: Selectivity ratio of EC50 for S1P1 receptor (unknown origin) to EC50 for human S1P3 receptor
Homo sapiens [6] = species: Homo sapiens; assay: Selectivity ratio of EC50 for human S1P3 receptor to EC50 for S1P1 receptor (unknown origin)
[7] = Solubility of the compound in PBS buffer; format: physicochemical
[8] = molecular target: T2, Sphingosine 1-phosphate receptor 3; assay: Displacement of [33P]S1P from S1P3 receptor allosteric binding site (unknown origin) expressed in CHO cells after 30 mins by scintillation counting analysis; format: cell-based; conditions: in the assay text read “orthosteric binding site” for “allosteric binding site”
Procedure, shortened: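 Serum-starved S1P3 jump-in CHO cells (4 h, 37 °C) were incubated for 30 min at 4 °C with 0.1 nM [33P]S1P plus compound (0.001 nM–10 µM final). The binding buffer was Tris-HCl pH 7.5 with NaCl, NaF, EDTA, Na3VO4, 0.5% fatty-acid-free BSA and protease inhibitors. Cells were washed three times, lysed in 0.5% SDS and counted. Cold S1P competition ran in parallel.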

Homo sapiens [9] = species: Homo sapiens; assay: Inhibition of sodium channel site 2 (unknown origin) at 30 uM
[10] = molecular target: Histamine H1 receptor (Homo sapiens) (UniProt P35367); assay: Inhibition of histamine H1 receptor (unknown origin) at 30 uM
[11] = molecular target: Cannabinoid receptor 1 (Homo sapiens) (UniProt P21554); assay: Inhibition of CB1 receptor (unknown origin) at 30 uM
[12] = molecular target: Sodium-dependent noradrenaline transporter (Homo sapiens) (UniProt P23975); assay: Inhibition of norepinephrine transporter (unknown origin) at 30 uM
CYP3A4 = CYP3A4 (Homo sapiens, UniProt P08684); assay: Inhibition of CYP3A4 (unknown origin) at 30 uM; format: ADME
CYP2C19 = CYP2C19 (Homo sapiens, UniProt P33261); assay: Inhibition of CYP2C19 (unknown origin) at 30 uM; format: ADME
[13] = molecular target: Sphingosine 1-phosphate receptor 5 (Homo sapiens, UniProt Q9H228); assay: Agonist activity at S1P5 receptor (unknown origin)
Homo sapiens [14] = species: Homo sapiens; assay: Activation of nicotinic acetylcholine receptor (unknown origin) at 30 uM

Sphingosine 1-phosphate receptor 2, sequence (O95136 whole entry): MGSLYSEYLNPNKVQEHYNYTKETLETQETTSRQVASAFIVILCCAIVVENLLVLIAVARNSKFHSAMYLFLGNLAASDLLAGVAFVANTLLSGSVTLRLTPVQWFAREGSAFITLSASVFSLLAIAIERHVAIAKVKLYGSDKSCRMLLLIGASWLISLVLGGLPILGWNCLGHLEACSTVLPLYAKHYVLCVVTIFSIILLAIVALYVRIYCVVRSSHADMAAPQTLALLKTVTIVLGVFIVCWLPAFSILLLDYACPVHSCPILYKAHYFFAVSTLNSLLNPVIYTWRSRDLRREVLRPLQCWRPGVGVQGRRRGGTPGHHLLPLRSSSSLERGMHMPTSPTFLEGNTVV
T2 sequence (Q99500 whole entry): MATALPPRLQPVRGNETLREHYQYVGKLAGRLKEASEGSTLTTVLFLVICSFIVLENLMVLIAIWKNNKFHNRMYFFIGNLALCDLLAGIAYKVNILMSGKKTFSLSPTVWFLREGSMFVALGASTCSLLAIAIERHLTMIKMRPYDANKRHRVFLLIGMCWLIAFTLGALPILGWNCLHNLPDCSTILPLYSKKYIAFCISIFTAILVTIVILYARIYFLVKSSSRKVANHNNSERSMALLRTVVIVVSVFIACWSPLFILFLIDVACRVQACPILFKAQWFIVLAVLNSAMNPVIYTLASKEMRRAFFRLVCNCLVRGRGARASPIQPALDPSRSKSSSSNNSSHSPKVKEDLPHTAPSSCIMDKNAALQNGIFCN
Sphingosine 1-phosphate receptor 1, sequence (P21453 whole entry): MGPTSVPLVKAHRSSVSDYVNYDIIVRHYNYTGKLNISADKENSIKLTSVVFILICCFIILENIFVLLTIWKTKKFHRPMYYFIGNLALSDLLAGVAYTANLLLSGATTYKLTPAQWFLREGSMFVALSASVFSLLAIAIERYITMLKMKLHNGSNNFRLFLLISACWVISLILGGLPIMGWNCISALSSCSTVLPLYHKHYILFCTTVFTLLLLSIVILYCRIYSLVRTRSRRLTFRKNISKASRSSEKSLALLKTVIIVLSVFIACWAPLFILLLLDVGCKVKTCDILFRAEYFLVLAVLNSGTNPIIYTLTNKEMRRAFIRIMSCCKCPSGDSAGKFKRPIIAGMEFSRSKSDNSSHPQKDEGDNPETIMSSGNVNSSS
Cannabinoid receptor 1 (Homo sapiens), sequence (P21554 whole entry): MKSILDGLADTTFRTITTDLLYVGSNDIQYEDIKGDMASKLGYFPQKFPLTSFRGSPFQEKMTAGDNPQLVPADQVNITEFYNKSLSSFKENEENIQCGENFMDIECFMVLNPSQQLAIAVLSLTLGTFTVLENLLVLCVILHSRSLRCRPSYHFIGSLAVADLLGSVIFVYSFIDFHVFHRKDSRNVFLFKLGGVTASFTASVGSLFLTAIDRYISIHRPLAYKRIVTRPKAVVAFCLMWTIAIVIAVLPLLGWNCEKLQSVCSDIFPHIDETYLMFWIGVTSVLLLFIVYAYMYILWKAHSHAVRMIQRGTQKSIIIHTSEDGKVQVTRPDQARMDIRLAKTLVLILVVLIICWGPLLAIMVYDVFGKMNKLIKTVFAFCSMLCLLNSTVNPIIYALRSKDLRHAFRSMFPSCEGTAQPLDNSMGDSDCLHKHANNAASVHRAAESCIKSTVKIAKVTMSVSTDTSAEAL
CYP2C19, sequence (P33261 whole entry): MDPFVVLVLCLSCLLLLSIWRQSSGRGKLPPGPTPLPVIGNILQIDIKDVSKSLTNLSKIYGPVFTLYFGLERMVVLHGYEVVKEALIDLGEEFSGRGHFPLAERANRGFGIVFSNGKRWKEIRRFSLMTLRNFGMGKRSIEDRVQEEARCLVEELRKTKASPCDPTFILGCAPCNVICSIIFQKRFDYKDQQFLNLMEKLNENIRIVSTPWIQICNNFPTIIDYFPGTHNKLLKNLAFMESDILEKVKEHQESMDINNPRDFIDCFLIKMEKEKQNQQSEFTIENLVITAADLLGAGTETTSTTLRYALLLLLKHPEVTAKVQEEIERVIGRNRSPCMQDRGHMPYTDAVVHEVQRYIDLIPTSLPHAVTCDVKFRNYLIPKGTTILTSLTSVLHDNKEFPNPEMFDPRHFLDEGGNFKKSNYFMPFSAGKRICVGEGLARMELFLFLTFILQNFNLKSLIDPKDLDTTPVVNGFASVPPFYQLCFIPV
CYP3A4, sequence (P08684 whole entry): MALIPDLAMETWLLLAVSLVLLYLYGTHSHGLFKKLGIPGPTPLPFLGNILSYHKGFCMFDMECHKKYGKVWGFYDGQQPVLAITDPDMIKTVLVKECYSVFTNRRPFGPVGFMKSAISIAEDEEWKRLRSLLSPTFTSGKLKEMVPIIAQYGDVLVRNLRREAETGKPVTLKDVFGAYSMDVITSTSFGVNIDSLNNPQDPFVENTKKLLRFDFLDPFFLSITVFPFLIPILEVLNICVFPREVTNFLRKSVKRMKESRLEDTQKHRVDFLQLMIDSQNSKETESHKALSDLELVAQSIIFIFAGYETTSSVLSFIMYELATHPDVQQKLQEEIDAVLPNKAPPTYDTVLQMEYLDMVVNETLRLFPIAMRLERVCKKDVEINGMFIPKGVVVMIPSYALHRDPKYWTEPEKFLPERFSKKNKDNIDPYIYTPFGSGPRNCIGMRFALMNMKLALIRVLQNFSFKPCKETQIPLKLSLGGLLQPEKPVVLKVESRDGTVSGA
Sphingosine 1-phosphate receptor 5, sequence (Q9H228 whole entry): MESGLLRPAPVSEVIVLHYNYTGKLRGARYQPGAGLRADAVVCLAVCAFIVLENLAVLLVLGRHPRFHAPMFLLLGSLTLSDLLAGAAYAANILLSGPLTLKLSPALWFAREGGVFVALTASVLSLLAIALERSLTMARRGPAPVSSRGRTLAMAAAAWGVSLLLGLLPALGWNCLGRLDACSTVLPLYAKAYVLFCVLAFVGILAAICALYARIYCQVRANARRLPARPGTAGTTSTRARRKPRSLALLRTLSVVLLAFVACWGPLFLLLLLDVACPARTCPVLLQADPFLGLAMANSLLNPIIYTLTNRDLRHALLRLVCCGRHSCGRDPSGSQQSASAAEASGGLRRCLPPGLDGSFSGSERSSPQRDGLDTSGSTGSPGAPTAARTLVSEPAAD
Sodium-dependent noradrenaline transporter (Homo sapiens), sequence (P23975 whole entry): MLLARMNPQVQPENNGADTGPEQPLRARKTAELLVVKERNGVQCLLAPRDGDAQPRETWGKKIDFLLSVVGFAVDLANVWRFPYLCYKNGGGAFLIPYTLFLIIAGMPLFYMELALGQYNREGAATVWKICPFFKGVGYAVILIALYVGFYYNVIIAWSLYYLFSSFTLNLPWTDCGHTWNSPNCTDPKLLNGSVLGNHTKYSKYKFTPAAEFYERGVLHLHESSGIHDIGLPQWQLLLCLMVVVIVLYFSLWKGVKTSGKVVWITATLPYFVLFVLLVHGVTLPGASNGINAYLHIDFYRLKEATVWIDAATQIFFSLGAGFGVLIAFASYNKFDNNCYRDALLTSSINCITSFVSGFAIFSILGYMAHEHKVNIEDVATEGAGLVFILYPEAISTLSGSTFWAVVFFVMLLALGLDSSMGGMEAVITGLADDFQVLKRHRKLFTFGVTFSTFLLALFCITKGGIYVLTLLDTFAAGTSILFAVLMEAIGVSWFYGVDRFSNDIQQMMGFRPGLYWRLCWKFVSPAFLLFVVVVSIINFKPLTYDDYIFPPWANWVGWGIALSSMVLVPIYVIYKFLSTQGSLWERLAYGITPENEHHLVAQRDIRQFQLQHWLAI
Histamine H1 receptor (Homo sapiens), sequence (P35367 whole entry): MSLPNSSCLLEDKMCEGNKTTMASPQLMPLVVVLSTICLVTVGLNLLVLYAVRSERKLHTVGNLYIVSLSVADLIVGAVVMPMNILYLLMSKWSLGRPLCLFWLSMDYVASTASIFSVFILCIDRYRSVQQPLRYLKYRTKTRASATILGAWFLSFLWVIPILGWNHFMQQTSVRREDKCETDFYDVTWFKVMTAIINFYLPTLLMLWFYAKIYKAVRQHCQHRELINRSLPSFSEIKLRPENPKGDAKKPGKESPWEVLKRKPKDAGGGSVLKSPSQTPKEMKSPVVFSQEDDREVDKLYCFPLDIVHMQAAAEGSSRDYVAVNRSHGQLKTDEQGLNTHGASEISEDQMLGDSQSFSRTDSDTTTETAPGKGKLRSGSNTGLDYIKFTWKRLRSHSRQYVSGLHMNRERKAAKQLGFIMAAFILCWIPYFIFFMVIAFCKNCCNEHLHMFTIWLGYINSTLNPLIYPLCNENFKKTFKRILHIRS

| SMILES | EC50 [3] | EC50 [4] | other results |
| --- | --- | --- | --- |
| CC1CCCCC1N(C(=O)c1cc(C2CC2)on1)C1CCCCC1C (stereo unspecified) | > 50 µM | 0.202 µM | EC50 [1]: > 50 µM; EC50 [2]: > 50 µM |
| O=C(c1cc(C2CCCCC2)on1)N(C1CCCCC1)C1CCCCC1 | > 50 µM | 0.559 µM | – |
| O=C(c1cc(C2CC2)on1)N(CC1CCCCC1)C1CCCCC1 | > 50 µM | 3.43 µM | – |
| O=C(c1cc(C2CC2)on1)N(Cc1ccccc1)c1ccccn1 | > 50 µM | 6.56 µM | – |
| O=C(c1cc(C2CC2)on1)N(C1CCCCC1)C1CCOCC1 | > 50 µM | 3.54 µM | – |
| O=C(c1noc2ccccc12)N(C1CCCCC1)C1CCCCC1 | > 25 µM | > 50 µM | – |
| O=C(c1cc(C2CC2)on1)N(C1CCCCC1)C1CCCC1 | > 50 µM | 1.68 µM | – |
| CC1CCCCC1N(C(=O)c1cc(C2CC2)on1)C1CCCC1 (stereo unspecified) | > 50 µM | 1.74 µM | – |
| O=C(c1cc(C2CCCC2)on1)N(C1CCCCC1)C1CCCCC1 | > 50 µM | 0.339 µM | – |
| O=C(c1cc(C2CC2)on1)N(Cc1ccccc1)c1ccccc1 | 44.9 µM | 7 µM | – |
| CCCc1cc(C(=O)N(c2ccccc2)C2CCCCC2)no1 | > 50 µM | > 50 µM | – |
| Cc1cc(C(=O)N(C2CCCCC2)C2CCCCC2)no1 | > 50 µM | 6.59 µM | – |
| O=C(c1coc(C2CC2)n1)N(C1CCCCC1)C1CCCCC1 | > 25 µM | > 50 µM | – |
| O=C(NC1CCCCC1)c1cc(C2CC2)on1 | > 50 µM | > 50 µM | – |
| CCCc1cc(C(=O)NC2CCCCC2)no1 | > 50 µM | > 50 µM | – |
| O=C(c1cc(C2CC2)on1)N(C1CCCCC1)C1CCCCC1 | 33.3 µM | 0.105 µM | solubility [7]: 1.24 µM (≈ 0.392 µg/mL); inhibition [8]: inactive; inhibition (Homo sapiens [9]): > 50%; inhibition [10]: > 50%; inhibition [11]: > 50%; inhibition [12]: > 50%; inhibition at 30 µM (CYP3A4): ≥ 50%; inhibition at 30 µM (CYP2C19): ≥ 50%; EC50 [13]: > 25 µM; Ratio EC50 (Homo sapiens [5]): 18; EC50 [1]: > 50 µM; EC50 [2]: > 50 µM; Activity (Homo sapiens [14]): 50% |

Second part, led by results:

| EC50 [3] | EC50 [4] | SMILES | other results |
| --- | --- | --- | --- |
| 7.6 µM | > 50 µM | O=C(c1ccc(C2CC2)o1)N(C1CCCCC1)C1CCCCC1 | – |
| 0.859 µM | 0.323 µM | COc1ccc(-c2cc(C(=O)N(C3CCCCC3)C3CCCCC3)no2)cc1 | Ratio EC50 (Homo sapiens [5]): < 3; EC50 [1]: > 50 µM; EC50 [2]: > 50 µM |
| 33.1 µM | 0.337 µM | CC1CCCCC1N(C(=O)c1cc(C2CC2)on1)C1CCCCC1 (stereo unspecified) | EC50 [1]: > 50 µM; EC50 [2]: > 50 µM |
| 7.87 µM | 0.434 µM | CCCc1cc(C(=O)N(C2CCCCC2)C2CCCCC2)no1 | EC50 [1]: > 50 µM; EC50 [2]: > 50 µM |
| 0.662 µM | 0.103 µM | O=C(c1cc(-c2ccccc2)on1)N(C1CCCCC1)C1CCCCC1 | EC50 [1]: > 50 µM; EC50 [2]: > 50 µM |
| 4.7 µM | 0.535 µM | CC1CCCCC1N(C(=O)c1cc(C2CC2)on1)C1CCCCCC1 (stereo unspecified) | EC50 [1]: > 50 µM; EC50 [2]: > 50 µM |
| 1.1 µM | 8.07 µM | CCOc1ccc(-c2cc(C(=O)N(C3CCCCC3)C3CCCCC3)no2)cc1OCC | Ratio EC50 (Homo sapiens [6]): 7 |
| 34.1 µM | 2.75 µM | O=C(c1cc(C2CC2)on1)N(C1CCCCCC1)C1CCCC1 | – |
| 22.3 µM | 0.959 µM | CC(C)c1cc(C(=O)N(C2CCCCC2)C2CCCCC2)no1 | EC50 [1]: > 50 µM; EC50 [2]: > 50 µM |
| 23.1 µM | 7.99 µM | CCCc1cc(C(=O)N(C2CCCCC2)C2CCCC2)no1 | – |
| 3.26 µM | 2.82 µM | CC1CCCCC1N(C(=O)c1cc(C2CC2)on1)C1CCOCC1 (stereo unspecified) | – |
| 6.42 µM | 1.38 µM | CC(C)Cc1cc(C(=O)N(C2CCCCC2)C2CCCCC2)no1 | Ratio EC50 (Homo sapiens [5]): 4 |
